# Reference: ChEMBL document CHEMBL5058577, “EUbOPEN Chemogenomics Library 2 (Multiplex)” (2022)
# Tested on: U2OS
# Assay: Multiplex assay against U2OS
# Assay type: toxicity, cell-based
# Conditions: human
# How it was run: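 Compound was added to live cells that had been stained at seeding with Hoechst33342, BioTracker Green Microtubule Cytoskeleton Dye, MitoTracker Red and Annexin V Alexa Fluor 680, and imaging followed on a CQ1 microscope at 37°C and 5% CO2. CellPathfinder machine-learning gating divided cells into Hoechst high-intensity objects or normal cells, normal cells into healthy, pyknosed or fragmented nuclei, and pyknosed cells into mitotic or apoptotic. Tubulin, mitochondrial-mass and membrane-permeability phenotypes are per cents of healthy-nucleus cells.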
# [1] = 12 h, 1 µM, compound concentration 1 uM, replicate 1
# [2] = 12 h, 1 µM, compound concentration 1 uM, replicate 2
# [3] = 12 h, 10 µM, compound concentration 10 uM, replicate 1
# [4] = 12 h, 10 µM, compound concentration 10 uM, replicate 2
# [5] = 24 h, 1 µM, compound concentration 1 uM, replicate 1
# [6] = 24 h, 1 µM, compound concentration 1 uM, replicate 2
# [7] = 24 h, 10 µM, compound concentration 10 uM, replicate 1
# [8] = 24 h, 10 µM, compound concentration 10 uM, replicate 2
# [9] = 48 h, 1 µM, compound concentration 1 uM, replicate 1
# [10] = 48 h, 1 µM, compound concentration 1 uM, replicate 2
# [11] = 48 h, 10 µM, compound concentration 10 uM, replicate 1
# [12] = 48 h, 10 µM, compound concentration 10 uM, replicate 2
structure (smiles),measurement,setting,value
O=C(O)Cc1ccccc1Nc1c(Cl)cccc1Cl [DICLOFENAC],Population Apoptotic (%),[1],90%
same,Population Fragmented Nuclei (%),[1],15%
same,Population Healthy Nuclei (%),[1],78%
same,Population Hoechst High Intensity Objects (%),[1],5%
same,Population Membrane Permeable-Phenotype (%),[1],4%
same,Population Mitochondria Different-Phenotype (%),[1],4%
same,Population Mitotic Cells (%),[1],10%
same,Population Normal (%),[1],94%
same,Population Pyknosed Nuclei (%),[1],6%
same,Population Tubulin-Different-Phenotype (%),[1],4%
same,Total Cell Count,[1],164
same,Population Apoptotic (%),[2],84%
same,Population Fragmented Nuclei (%),[2],13%
same,Population Healthy Nuclei (%),[2],76%
same,Population Hoechst High Intensity Objects (%),[2],0%
same,Population Membrane Permeable-Phenotype (%),[2],5%
same,Population Mitochondria Different-Phenotype (%),[2],2%
same,Population Mitotic Cells (%),[2],15%
same,Population Normal (%),[2],99%
same,Population Pyknosed Nuclei (%),[2],10%
same,Population Tubulin-Different-Phenotype (%),[2],2%
same,Population Apoptotic (%),[3],75%
same,Population Fragmented Nuclei (%),[3],20%
same,Population Healthy Nuclei (%),[3],68%
same,Population Hoechst High Intensity Objects (%),[3],2%
same,Population Membrane Permeable-Phenotype (%),[3],8%
same,Population Mitochondria Different-Phenotype (%),[3],4%
same,Population Mitotic Cells (%),[3],25%
same,Population Normal (%),[3],97%
same,Population Pyknosed Nuclei (%),[3],11%
same,Population Tubulin-Different-Phenotype (%),[3],4%
same,Total Cell Count,[3],258
same,Population Apoptotic (%),[4],72%
same,Population Fragmented Nuclei (%),[4],14%
same,Population Healthy Nuclei (%),[4],76%
same,Population Hoechst High Intensity Objects (%),[4],3%
same,Population Mitochondria Different-Phenotype (%),[4],3%
same,Population Mitotic Cells (%),[4],27%
same,Population Normal (%),[4],96%
same,Population Pyknosed Nuclei (%),[4],9%
same,Population Tubulin-Different-Phenotype (%),[4],8%
same,Population Apoptotic (%),[5],92%
same,Population Fragmented Nuclei (%),[5],15%
same,Population Healthy Nuclei (%),[5],76%
same,Population Hoechst High Intensity Objects (%),[5],4%
same,Population Membrane Permeable-Phenotype (%),[5],2%
same,Population Mitochondria Different-Phenotype (%),[5],2%
same,Population Mitotic Cells (%),[5],7%
same,Population Normal (%),[5],95%
same,Population Pyknosed Nuclei (%),[5],7%
same,Population Tubulin-Different-Phenotype (%),[5],2%
same,Total Cell Count,[5],191
same,Population Apoptotic (%),[6],87%
same,Population Fragmented Nuclei (%),[6],19%
same,Population Healthy Nuclei (%),[6],70%
same,Population Hoechst High Intensity Objects (%),[6],3%
same,Population Membrane Permeable-Phenotype (%),[6],5%
same,Population Mitotic Cells (%),[6],12%
same,Population Normal (%),[6],96%
same,Population Pyknosed Nuclei (%),[6],10%
same,Total Cell Count,[6],165
same,Population Apoptotic (%),[7],72%
same,Population Fragmented Nuclei (%),[7],17%
same,Population Healthy Nuclei (%),[7],72%
same,Population Hoechst High Intensity Objects (%),[7],0%
same,Population Membrane Permeable-Phenotype (%),[7],3%
same,Population Mitochondria Different-Phenotype (%),[7],1%
same,Population Mitotic Cells (%),[7],27%
same,Population Normal (%),[7],99%
same,Population Pyknosed Nuclei (%),[7],10%
same,Population Tubulin-Different-Phenotype (%),[7],2%
same,Total Cell Count,[7],311
same,Population Apoptotic (%),[8],81%
same,Population Fragmented Nuclei (%),[8],15%
same,Population Healthy Nuclei (%),[8],77%
same,Population Hoechst High Intensity Objects (%),[8],1%
same,Population Membrane Permeable-Phenotype (%),[8],5%
same,Population Mitochondria Different-Phenotype (%),[8],2%
same,Population Mitotic Cells (%),[8],18%
same,Population Normal (%),[8],98%
same,Population Pyknosed Nuclei (%),[8],7%
same,Population Tubulin-Different-Phenotype (%),[8],4%
same,Total Cell Count,[8],153
same,Population Apoptotic (%),[9],100%
same,Population Fragmented Nuclei (%),[9],17%
same,Population Healthy Nuclei (%),[9],71%
same,Population Hoechst High Intensity Objects (%),[9],4%
same,Population Membrane Permeable-Phenotype (%),[9],4%
same,Population Mitochondria Different-Phenotype (%),[9],2%
same,Population Mitotic Cells (%),[9],0%
same,Population Normal (%),[9],95%
same,Population Pyknosed Nuclei (%),[9],10%
same,Population Tubulin-Different-Phenotype (%),[9],2%
same,Total Cell Count,[9],271
same,Population Apoptotic (%),[10],83%
same,Population Fragmented Nuclei (%),[10],15%
same,Population Healthy Nuclei (%),[10],70%
same,Population Hoechst High Intensity Objects (%),[10],3%
same,Population Mitochondria Different-Phenotype (%),[10],4%
same,Population Mitotic Cells (%),[10],16%
same,Population Normal (%),[10],96%
same,Population Pyknosed Nuclei (%),[10],14%
same,Population Tubulin-Different-Phenotype (%),[10],4%
same,Total Cell Count,[10],216
same,Population Apoptotic (%),[11],86%
same,Population Fragmented Nuclei (%),[11],16%
same,Population Healthy Nuclei (%),[11],73%
same,Population Hoechst High Intensity Objects (%),[11],2%
same,Population Membrane Permeable-Phenotype (%),[11],6%
same,Population Mitochondria Different-Phenotype (%),[11],1%
same,Population Mitotic Cells (%),[11],13%
same,Population Normal (%),[11],97%
same,Population Pyknosed Nuclei (%),[11],10%
same,Population Tubulin-Different-Phenotype (%),[11],2%
same,Total Cell Count,[11],436
same,Population Apoptotic (%),[12],100%
same,Population Fragmented Nuclei (%),[12],12%
same,Population Healthy Nuclei (%),[12],75%
same,Population Hoechst High Intensity Objects (%),[12],1%
same,Population Mitotic Cells (%),[12],0%
same,Population Normal (%),[12],98%
same,Population Pyknosed Nuclei (%),[12],11%
same,Population Tubulin-Different-Phenotype (%),[12],6%
same,Total Cell Count,[12],220
